Some results are limits rather than exact numbers.

Data set [1] addresses T1, Thymidine kinase, cytosolic (Homo sapiens, UniProt P04183).
T1 sequence (P04183 whole entry): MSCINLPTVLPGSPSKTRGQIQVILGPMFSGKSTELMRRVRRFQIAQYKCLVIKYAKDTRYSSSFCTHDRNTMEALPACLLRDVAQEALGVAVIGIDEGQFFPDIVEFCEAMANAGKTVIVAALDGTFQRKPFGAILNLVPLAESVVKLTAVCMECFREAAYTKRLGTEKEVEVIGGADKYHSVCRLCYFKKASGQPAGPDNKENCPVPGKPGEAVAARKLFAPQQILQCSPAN
The data set can be described thus: Inhibition of human cytosolic thymidine kinase 1. In short, it runs like this: (§1)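 Purified recombinant VZV TK (7.75 ng), HSV-1 TK (226 ng) or human cytosolic TK-1 (455 ng) in 50 mM Tris-HCl pH 8.0, 2.5 mM MgCl2, 10 mM DTT, 2.5 mM ATP, 1 mg/mL BSA, 10 mM NaF, with 1 µM final [CH3-3H]dThd substrate. Incubated 30 min at 37 °C with varied compound concentrations; the reaction was linear over this time. Product bound on DE-81 filters, washed, and counted by liquid scintillation. Result reported as IC50.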

The nature of data set [2]: Inhibition of HSV1 thymidine kinase. Also noted: species or system Human alphaherpesvirus 1. The essentials:
as §1

A short description of data set [3]: Inhibition of Varicella zoster virus thymidine kinase. Further details: species or system Human alphaherpesvirus 3. The essentials:
as §1

For data set [4], the system named is Stomach. Nature of the data set: Biodistribution in NMRI mouse stomach assessed as radioactivity after 2 mins. Particulars: in vivo. The data set is classed as ADME, organism-based. In short, it runs like this:
(§2)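 Male NMRI mice (37–43 g) given 0.1 mL HPLC-purified tracer (diluted in water for injection, EtOH <5%; 37 MBq/mL for 11C tracer, 3.7 MBq/mL for 18F tracer) via tail vein under ketamine/xylazine ip anaesthesia. Decapitation at 2 or 60 min, n=3 per time point. Organs dissected, weighed, gamma counted. Results given as %ID (cpm organ/total cpm recovered) or SUV. Blood mass taken as 7% of body mass. Mean ± SD.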

The species entered for data set [5] is Mus musculus. Nature of the data set: Biodistribution in NMRI mouse carcass assessed as radioactivity after 2 mins. The data set is classed as ADME, organism-based. As to conditions: in vivo. In short, it runs like this:
as §2

The species named for data set [6] is Mus musculus. The data set can be described thus: Biodistribution in NMRI mouse urine assessed as radioactivity after 2 mins. The data set is classed as ADME, organism-based. Particulars: in vivo. The essentials: as §2
In data set [7] the test system is Kidney. Nature of the data set: Biodistribution in NMRI mouse kidney assessed as radioactivity after 60 mins. It is filed as ADME, organism-based. Particulars: in vivo, 1 h. In short, it runs like this: as §2
Data set [8] concerns Heart. The data set can be described thus: Biodistribution in NMRI mouse heart assessed as radioactivity after 2 mins. The data set is classed as ADME, organism-based. Particulars: in vivo. The essentials:
as §2

Data set [9] has as its system Lung. Nature of the data set: Biodistribution in NMRI mouse lungs assessed as radioactivity after 2 mins. It is filed as ADME, organism-based. As to conditions: in vivo. In short, it runs like this: as §2
For data set [10], the species on record is Mus musculus. Nature of the data set: Biodistribution in NMRI mouse carcass assessed as radioactivity after 60 mins. The data set is classed as ADME, organism-based. Particulars: in vivo, 1 h. The essentials:
as §2

Data set [11] deals with Lung. The data set can be described thus: Biodistribution in NMRI mouse lungs assessed as radioactivity after 60 mins. It is filed as ADME, organism-based. Particulars: in vivo, 1 h. In short, it runs like this:
as §2

Data set [12] relates to Brain. The data set can be described thus: Biodistribution in NMRI mouse brain assessed as radioactivity after 60 mins. The data set is classed as ADME, organism-based. As to conditions: in vivo, 1 h. In short, it runs like this: as §2
In data set [13] the test system is Heart. Nature of the data set: Biodistribution in NMRI mouse heart assessed as radioactivity after 60 mins. The data set is classed as ADME, organism-based. As to conditions: in vivo, 1 h. In short, it runs like this: as §2
In data set [14] the test system is Brain. The data set can be described thus: Biodistribution in NMRI mouse brain assessed as radioactivity after 2 mins. The data set is classed as ADME, organism-based. As to conditions: in vivo. In short, it runs like this:
as §2

In data set [15] the test system is Blood. The data set can be described thus: Biodistribution in NMRI mouse blood assessed as radioactivity after 2 mins. Particulars: in vivo. The data set is classed as ADME, organism-based. In short, it runs like this: as §2
The subject of data set [16] is Stomach. The data set can be described thus: Biodistribution in NMRI mouse stomach assessed as radioactivity after 60 mins. It is filed as ADME, organism-based. Particulars: in vivo, 1 h. In short, it runs like this: as §2
The species named for data set [17] is Mus musculus. Nature of the data set: Biodistribution in NMRI mouse spleen + pancreas assessed as radioactivity after 2 mins. It is filed as ADME, organism-based. Particulars: in vivo. The essentials:
as §2

The nature of data set [18]: Drug uptake in LV-VZVTK-IP transduced 293T cells assessed as radioactivity at 1.1 MBq after 0.5 hrs. The data set is classed as ADME, cell-based. Particulars: human, hek-293t. In short, it runs like this: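 293T cells stably transduced with lentivirus carrying VZV-tk-IRES-pac (kept in 1 µg/mL puromycin), alongside untransduced control 293T cells. Plated in triplicate at 200 000 cells/well. After 24 h, fresh medium with HPLC-purified tracer added: 1.1 MBq (11C tracer, 0.5 h) or 185 kBq (18F tracer, 3 h), 37 °C. Cells washed with ice-cold PBS and lysed. Gamma counting. Uptake given as % of total radioactivity per mg protein (Bio-Rad assay).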

Data set [19] relates to Liver. Nature of the data set: Biodistribution in NMRI mouse liver assessed as radioactivity after 60 mins. The data set is classed as ADME, organism-based. Particulars: in vivo, 1 h. In short, it runs like this: as §2
The species named for data set [20] is Mus musculus. Nature of the data set: Biodistribution in NMRI mouse spleen + pancreas assessed as radioactivity after 60 mins. The data set is classed as ADME, organism-based. Particulars: in vivo, 1 h. In short, it runs like this:
as §2

The species named for data set [21] is Mus musculus. Nature of the data set: Biodistribution in NMRI mouse urine assessed as radioactivity after 60 mins. Particulars: in vivo, 1 h. The data set is classed as ADME, organism-based. The essentials: as §2
The nature of data set [22]: Partition coefficient, log P in 1-octanol and phosphate buffer at pH 7.4. The data set is classed as physicochemical. As to conditions: 1-octanol/phosphate buffer. In short, it runs like this:
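HPLC-isolated tracer (about 550 kBq 11C or 185 kBq 18F) partitioned between 1-octanol and 0.025 M phosphate buffer pH 7.4 (2 mL each). Vortexed 2 min at room temperature, centrifuged 1837 g for 5 min. Aliquots of both phases weighed and gamma counted. P calculated as the cpm/mL ratio after density correction; n=6.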

Data set [23] concerns Intestine. The data set can be described thus: Biodistribution in NMRI mouse intestine assessed as radioactivity after 60 mins. The data set is classed as ADME, organism-based. As to conditions: in vivo, 1 h. In short, it runs like this: as §2
Data set [24] relates to Liver. Nature of the data set: Biodistribution in NMRI mouse liver assessed as radioactivity after 2 mins. As to conditions: in vivo. It is filed as ADME, organism-based. The essentials: as §2
The subject of data set [25] is Intestine. Nature of the data set: Biodistribution in NMRI mouse intestine assessed as radioactivity after 2 mins. The data set is classed as ADME, organism-based. As to conditions: in vivo. In short, it runs like this:
as §2

The test system of data set [26] is Blood. The data set can be described thus: Biodistribution in NMRI mouse blood assessed as radioactivity after 60 mins. Particulars: in vivo, 1 h. The data set is classed as ADME, organism-based. The essentials:
as §2

Data set [27] deals with Kidney. The data set can be described thus: Biodistribution in NMRI mouse kidney assessed as radioactivity after 2 mins. It is filed as ADME, organism-based. As to conditions: in vivo. The essentials:
as §2

What is called IC50 is the midpoint of a concentration-inhibition curve. As to `O=c1nc2oc(-c3cccc(OCCCCCCF)c3)cc2cn1[C@H]1C[C@H](O)[C@@H](CO)O1`, the IC50 in data set [1], in data set [2] and in data set [3] was over 500 µM throughout.
As a reminder, the logD is lipophilicity at a set pH, counting ionised and neutral species. The low end stands for lower lipophilicity, the high end for higher lipophilicity. Turning to `[11CH3]Oc1ccc(-c2cc3cn([C@H]4C[C@H](O)[C@@H](CO)O4)c(=O)nc3o2)cc1`, the Drug uptake is on record as 1.2 %ID in data set [4]; 29.5 %ID in data set [5]; 1.4 %ID in data set [6]; 1.4 %ID in data set [7]; 0.5 %ID in [8]; 1.2 %ID in data set [9]. Besides, the Drug uptake in data set [10] stood at 5.8 %ID; in [11], 0.1 %ID; in data set [12], 0 %ID; in data set [13], 0 %ID; in [14] it was 0 %ID; in data set [15] it was 7.1 %ID. In addition, the Drug uptake in [16] is on record as 1 %ID; in data set [17], 1.5 %ID; in [18], 28.8 %ID; in data set [19] it was 9.9 %ID; in [20] it was 0.4 %ID; in data set [21], 34.3 %ID. Also, the Drug uptake in data set [23] is reported as 46.7 %ID; in data set [24], 20.3 %ID; in data set [25], 16.8 %ID; in [26], 0.6 %ID; in data set [27], 22.9 %ID. Moreover, the logD in [22] was 1.3.

The values are drawn from ChEMBL document CHEMBL1138348, “A p-[18F]fluoroethoxyphenyl bicyclic nucleoside analogue as a potential positron emission tomography imaging agent for varicella-zoster virus thymidine kinase gene expression” (J Med Chem, 2007).
